The values that follow come from BindingDB's records for doi:10.1021/jm00108a037 (Katholieke Universiteit Leuven, 1991).

Assay [1] has as its target T1, Acyl-protein thioesterase 1 (Rattus norvegicus, UniProt P70470). Put plainly: ChEBML_100186. The text has this: in vitro inhibitory activity against Lysosomal phospholipase A1 consisting of negatively charged liposomes and lysosomal extracts. p<0.05
The target in assay [2] is T1, Acyl-protein thioesterase 1. Put plainly: in vitro inhibitory activity against Lysosomal phospholipase A1 consisting of negatively charged liposomes and lysosomal extracts. In outline: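 Lysosomal phospholipase activity measured on labeled phosphatidylcholine incorporated into negatively charged liposomes, read as release of labeled lysophosphatidylcholine.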

T1 sequence (P70470 whole entry): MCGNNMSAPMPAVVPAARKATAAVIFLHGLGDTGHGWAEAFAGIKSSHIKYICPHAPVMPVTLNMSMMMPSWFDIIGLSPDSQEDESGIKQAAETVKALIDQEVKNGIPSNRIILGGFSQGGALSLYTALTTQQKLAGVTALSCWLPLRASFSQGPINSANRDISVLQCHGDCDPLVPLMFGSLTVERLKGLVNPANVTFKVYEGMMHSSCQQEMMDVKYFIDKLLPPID

A word on the IC50: it is the concentration needed to halve the response being measured. Read a high IC50 as a need for much substance. In assay [1], `NCC1OC(OC2C(N)CC(N)(CO)C(OC3OC(CO)C(O)C(N)C3O)C2O)C(N)C(O)C1O` (centres undefined) showed an IC50 of 79 µM.

As for `CC(=O)NCC1OC(OC2C(O)C(OC3OC(CN)C(O)C(O)C3N)C(N)CC2(N)CO)C(O)C(N)C1O` (centres undefined), the IC50 in assay [2] is 119 µM.

On to `NCC1OC(OC2C(N)CC(N)(CO)C(OC3OC(CCl)C(O)C(N)C3O)C2O)C(N)C(O)C1O` (centres undefined), for which inhibition in assay [2] was half-maximal at 105 µM (IC50).

On to `[N-]=[N+]=NCC1OC(OC2C(O)C(OC3OC(CN)C(O)C(O)C3N)C(N)CC2(N)CO)C(O)C(N)C1O` (centres undefined), for which the IC50 in assay [1] was found to be 95 µM.
